Like-named read-outs stand apart in the source and are kept apart here.
Assays:
[1] = target: human GSK-3β (Homo sapiens, UniProt P49841); test: In vitro GSK-3β inhibition: phosphorylation of primed substrate; format: biochemical
[2] = target: T1, CYP1A2 (Homo sapiens, UniProt P05177); test: Cytochrome P450 inhibition; format: in vitro ADME; conditions: up to 10 μM of 3a
T1 sequence (P05177 1-516): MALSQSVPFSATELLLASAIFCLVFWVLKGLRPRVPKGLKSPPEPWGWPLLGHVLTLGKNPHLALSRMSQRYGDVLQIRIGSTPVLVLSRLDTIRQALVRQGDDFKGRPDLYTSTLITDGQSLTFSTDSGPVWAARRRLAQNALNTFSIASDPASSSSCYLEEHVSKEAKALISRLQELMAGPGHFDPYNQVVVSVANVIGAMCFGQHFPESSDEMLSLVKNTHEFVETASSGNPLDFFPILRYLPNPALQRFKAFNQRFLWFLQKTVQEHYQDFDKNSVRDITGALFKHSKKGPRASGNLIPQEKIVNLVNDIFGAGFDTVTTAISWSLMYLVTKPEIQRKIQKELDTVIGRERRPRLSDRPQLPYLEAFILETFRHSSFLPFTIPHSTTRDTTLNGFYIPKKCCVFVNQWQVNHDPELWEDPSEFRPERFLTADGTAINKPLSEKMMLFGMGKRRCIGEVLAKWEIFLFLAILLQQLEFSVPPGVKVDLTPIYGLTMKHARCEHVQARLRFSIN

[3] = tested on: C57BL/6J male mice; test: Prepulse inhibition of the acoustic startle response; format: in vivo; conditions: 30 min pretreatment
Summary of the method: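 Male C57BL/6J mice given test compound (10 or 25 mgkg−1) or vehicle i.p. in 10% DMSO, 30 min before testing. 5 min habituation to 70 dB background noise, then six startle-alone trials. Ten blocks of randomized null, 120 dB startle, prepulse (4/8/12 dB above background)+startle, and prepulse-alone trials. PPI = [1−(prepulse+startle)/startle amplitude]×100%. n=8–14 per group; repeated-measures ANOVA.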

[4] = target: CYP3A4 (Homo sapiens, UniProt P08684); test: Cytochrome P450 inhibition; format: in vitro ADME; conditions: up to 10 μM of 3a
[5] = target: CYP2C9 (Homo sapiens, UniProt P11712); test: Cytochrome P450 inhibition; format: in vitro ADME; conditions: up to 10 μM of 3a
[6] = Human liver microsomal stability; format: in vitro ADME; conditions: 60 min, 1 and 10 μM
[7] = tested on: C57BL/6J male mice; test: Amphetamine–chlordiazepoxide locomotor hyperactivity procedure; format: in vivo
[8] = target: CYP2D6 (Homo sapiens, UniProt P10635); test: Cytochrome P450 inhibition; format: in vitro ADME; conditions: up to 10 μM of 3a
[9] = Mouse liver microsomal stability; format: in vitro ADME; conditions: 60 min, 1 and 10 μM
[10] = tested on: 15 kinases; test: Selectivity studies against 15 kinases; format: biochemical; conditions: 15 kinases (Supporting Information)
[11] = target: CYP2C19 (Homo sapiens, UniProt P33261); test: Cytochrome P450 inhibition; format: in vitro ADME; conditions: up to 10 μM of 3a
[12] = target: T2, CYP2B6 (Homo sapiens, UniProt P20813); test: Cytochrome P450 inhibition; format: in vitro ADME; conditions: up to 10 μM of 3a
T2 sequence (P20813 1-491): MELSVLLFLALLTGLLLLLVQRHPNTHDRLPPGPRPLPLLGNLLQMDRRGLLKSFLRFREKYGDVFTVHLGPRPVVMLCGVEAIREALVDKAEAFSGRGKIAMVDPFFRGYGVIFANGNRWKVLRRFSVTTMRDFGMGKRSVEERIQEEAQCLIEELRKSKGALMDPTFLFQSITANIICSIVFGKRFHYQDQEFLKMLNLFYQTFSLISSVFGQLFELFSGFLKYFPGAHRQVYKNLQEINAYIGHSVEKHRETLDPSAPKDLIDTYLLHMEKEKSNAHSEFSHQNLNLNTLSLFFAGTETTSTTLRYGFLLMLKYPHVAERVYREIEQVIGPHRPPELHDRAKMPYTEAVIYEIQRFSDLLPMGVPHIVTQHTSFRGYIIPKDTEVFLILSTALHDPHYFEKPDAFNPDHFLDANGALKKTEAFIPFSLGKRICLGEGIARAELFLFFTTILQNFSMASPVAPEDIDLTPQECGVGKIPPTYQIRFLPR

[13] = Aqueous solubility, HPLC-based method; format: physicochemical
[14] = tested on: ClockΔ19 mutant mice; test: Locomotor activity in CLOCK mutant mice; format: in vivo; conditions: 12.5 mgkg^−1 i.p. once a day for five days, 2 h recording
[15] = primed substrate 20 μm, 10 μm ATP, tested at Reaction Biology Inc.

Sequence of human GSK-3β (P49841 whole entry): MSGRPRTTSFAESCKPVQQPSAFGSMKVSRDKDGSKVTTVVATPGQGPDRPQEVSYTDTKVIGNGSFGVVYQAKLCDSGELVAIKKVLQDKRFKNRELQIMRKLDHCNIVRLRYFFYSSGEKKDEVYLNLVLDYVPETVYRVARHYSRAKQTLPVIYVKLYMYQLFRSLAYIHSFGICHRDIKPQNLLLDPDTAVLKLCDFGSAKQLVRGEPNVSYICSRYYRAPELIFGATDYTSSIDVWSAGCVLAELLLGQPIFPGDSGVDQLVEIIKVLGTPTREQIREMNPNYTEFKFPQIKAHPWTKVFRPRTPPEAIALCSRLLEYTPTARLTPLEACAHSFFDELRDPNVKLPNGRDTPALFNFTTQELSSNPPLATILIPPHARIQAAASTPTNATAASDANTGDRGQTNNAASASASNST
Sequence of CYP3A4 (P08684 whole entry): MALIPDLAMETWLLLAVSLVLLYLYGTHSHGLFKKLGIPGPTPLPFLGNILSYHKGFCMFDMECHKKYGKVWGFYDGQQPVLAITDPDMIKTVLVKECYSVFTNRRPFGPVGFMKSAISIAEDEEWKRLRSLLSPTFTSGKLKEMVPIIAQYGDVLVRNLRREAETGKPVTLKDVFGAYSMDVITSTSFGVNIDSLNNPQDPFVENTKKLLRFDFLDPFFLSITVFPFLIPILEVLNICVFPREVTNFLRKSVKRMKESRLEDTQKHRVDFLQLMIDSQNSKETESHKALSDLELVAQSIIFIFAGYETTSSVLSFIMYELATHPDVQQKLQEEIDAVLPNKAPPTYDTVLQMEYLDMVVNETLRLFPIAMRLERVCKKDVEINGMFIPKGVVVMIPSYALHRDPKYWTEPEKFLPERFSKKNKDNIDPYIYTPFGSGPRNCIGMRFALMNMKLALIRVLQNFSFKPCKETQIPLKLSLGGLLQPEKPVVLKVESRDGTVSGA
Sequence of CYP2D6 (P10635 whole entry): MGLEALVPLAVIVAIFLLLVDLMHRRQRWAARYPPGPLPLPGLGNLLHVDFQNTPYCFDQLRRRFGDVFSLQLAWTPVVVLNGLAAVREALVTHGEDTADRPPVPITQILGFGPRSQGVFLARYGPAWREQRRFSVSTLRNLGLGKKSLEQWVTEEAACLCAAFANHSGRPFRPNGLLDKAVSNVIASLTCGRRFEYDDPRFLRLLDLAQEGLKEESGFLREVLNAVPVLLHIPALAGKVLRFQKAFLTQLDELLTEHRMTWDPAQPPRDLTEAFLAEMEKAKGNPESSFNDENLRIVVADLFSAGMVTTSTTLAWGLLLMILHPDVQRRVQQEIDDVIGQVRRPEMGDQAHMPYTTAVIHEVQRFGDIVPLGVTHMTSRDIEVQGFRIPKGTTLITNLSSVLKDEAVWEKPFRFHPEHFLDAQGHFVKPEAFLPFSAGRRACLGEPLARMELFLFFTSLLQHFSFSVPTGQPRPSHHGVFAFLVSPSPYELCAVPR
Sequence of CYP2C19 (P33261 whole entry): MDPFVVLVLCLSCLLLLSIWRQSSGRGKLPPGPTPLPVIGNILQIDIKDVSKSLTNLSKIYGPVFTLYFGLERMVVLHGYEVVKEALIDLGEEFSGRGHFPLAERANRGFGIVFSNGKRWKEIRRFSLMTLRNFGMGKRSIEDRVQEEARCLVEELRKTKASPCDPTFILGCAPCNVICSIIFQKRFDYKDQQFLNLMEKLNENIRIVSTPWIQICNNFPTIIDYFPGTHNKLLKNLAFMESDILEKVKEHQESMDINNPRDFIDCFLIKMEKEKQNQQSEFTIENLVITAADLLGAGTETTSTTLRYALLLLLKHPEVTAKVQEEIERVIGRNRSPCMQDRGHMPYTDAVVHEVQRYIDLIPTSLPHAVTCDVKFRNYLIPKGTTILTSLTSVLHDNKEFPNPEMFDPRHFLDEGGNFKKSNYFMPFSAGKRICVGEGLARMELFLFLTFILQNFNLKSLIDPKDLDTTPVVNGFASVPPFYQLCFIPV
Sequence of CYP2C9 (P11712 whole entry): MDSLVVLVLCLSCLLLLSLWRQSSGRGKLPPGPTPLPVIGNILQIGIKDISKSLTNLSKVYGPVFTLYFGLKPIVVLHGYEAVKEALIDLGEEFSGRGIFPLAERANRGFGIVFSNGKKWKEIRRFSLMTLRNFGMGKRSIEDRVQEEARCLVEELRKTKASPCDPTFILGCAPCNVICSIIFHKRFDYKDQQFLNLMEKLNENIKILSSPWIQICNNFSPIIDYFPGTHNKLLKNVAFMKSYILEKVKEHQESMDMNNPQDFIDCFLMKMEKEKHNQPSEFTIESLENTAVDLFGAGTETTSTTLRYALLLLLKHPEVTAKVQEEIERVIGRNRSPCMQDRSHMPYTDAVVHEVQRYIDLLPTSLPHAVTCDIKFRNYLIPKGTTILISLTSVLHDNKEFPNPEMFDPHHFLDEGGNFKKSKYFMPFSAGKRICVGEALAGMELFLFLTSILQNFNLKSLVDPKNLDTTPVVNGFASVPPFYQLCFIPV

Question: For `O=C1NC(=O)C(c2cn(C3CCNCC3)c3ccc(F)cc23)=C1c1coc2ccccc12` [Compound 3d, 3-Benzofuran-3-yl-4-(5-fluoro-1-piperidin-4-yl-1H-indol-3-yl)-pyr-role-2,5-dione], which IC50 [1, 15] is on record?
Answer: The IC50 was 30 ± 4 nM.

Question: Which IC50 [1] does the source give for `CN1CCC(n2cc(C3=C(c4coc5ccccc45)C(=O)NC3=O)c3ccccc32)CC1` [Compound 3h, 3-Benzofuran-3-yl-4-[1-(1-methyl-piperidin-4-yl)-1H-indol-3-yl]-pyrrole-2,5-dione] here?
Answer: Its IC50 is 155 ± 2 nM.

Question: With `O=C1NC(=O)C(c2cn(C3CCN(Cc4ccccn4)CC3)c3ccccc23)=C1c1coc2ccccc12` [Compound 3i, 3-Benzofuran-3-yl-4-[1-(1-pyridin-2-ylmethyl-piperidin-4-yl)-1H-indol-3-yl]-pyrrole-2,5-dione] as the compound, how does the IC50 [1] read?
Answer: The IC50 was 110 ± 4 nM.

Question: With `O=C1NC(=O)C(c2cn(C3CCNCC3)c3ccc(Br)cc23)=C1c1coc2ccccc12` [3 f, 3-Benzofuran-3-yl-4-(5-bromo-1-piperidin-4-yl-1H-indol-3-yl)-pyr-role-2,5-dione] as the compound, how does the IC50 [1, 15] read?
Answer: The IC50 was 684 ± 17 nM.

Question: With `O=C1NC(=O)C(c2cn(C3CCN(C(=O)c4cnccn4)CC3)c3ccccc23)=C1c1coc2ccccc12` [Compound 3o, 3-Benzofuran-3-yl-4-{1-[1-(pyrazine-2-carbonyl)-piperidin-4-yl]-1H-indol-3-yl}-pyrrole-2,5-dione] as the compound, how does the IC50 [1] read?
Answer: The IC50 was 4 ± 1 nM.

Question: Which IC50 [1] does the source give for `COc1ccc2c(C3=C(c4cn(C5CCNCC5)c5ccccc45)C(=O)NC3=O)coc2c1` [Compound 3b, 3-(6-Methoxy-benzofuran-3-yl)-4-(1-piperidin-4-yl-1H-indol-3-yl)-pyrrole-2,5-dione] here?
Answer: Its IC50 is 629 ± 32 nM.

Question: For `O=C1NC(=O)C(c2cn(C3CCN(Cc4ccncc4)CC3)c3ccccc23)=C1c1coc2ccccc12` [Compound 3j, 3-Benzofuran-3-yl-4-[1-(1-pyridin-4-ylmethyl-piperidin-4-yl)-1H-indol-3-yl]-pyrrole-2,5-dione], which IC50 [1] is on record?
Answer: The IC50 was 65 ± 4 nM.

Question: For `O=C1NC(=O)C(c2cn(C3CCNCC3)c3ccc(Cl)cc23)=C1c1coc2ccccc12` [Compound 3e, 3-Benzofuran-3-yl-4-(5-chloro-1-piperidin-4-yl-1H-indol-3-yl)-pyr-role-2,5-dione], which IC50 [1, 15] is on record?
Answer: Its IC50 is 272 ± 27 nM.

Question: Which IC50 [1] does the source give for `O=C1NC(=O)C(c2cn(C3CCN(C(=O)c4cccnc4)CC3)c3ccccc23)=C1c1coc2ccccc12` [Compound 3m, 3-Benzofuran-3-yl-4-{1-[1-(pyridine-3-carbonyl)-piperidin-4-yl]-1H-indol-3-yl}-pyrrole-2,5-dione] here?
Answer: Its IC50 is 8 ± 2 nM.

Question: With `O=C1NC(=O)C(c2cn(C3CCN(C(=O)c4ccccn4)CC3)c3ccccc23)=C1c1coc2ccccc12` [Compound 3l, 3-Benzofuran-3-yl-4-{1-[1-(pyridine-2-carbonyl)-piperidin-4-yl]-1H-indol-3-yl}-pyrrole-2,5-dione] as the compound, how does the IC50 [1] read?
Answer: Its IC50 is 6 ± 1 nM.

Question: Which IC50 [1] does the source give for `NCC(=O)N1CCC(n2cc(C3=C(c4coc5ccccc45)C(=O)NC3=O)c3ccccc32)CC1` [Compound 3p, 3-{1-[1-(2-Amino-acetyl)-piperidin-4-yl]-1H-indol-3-yl}-4-benzofuran-3-yl-pyrrole-2,5-dione] here?
Answer: Its IC50 is 55 ± 2 nM.

Question: For `COc1cccc2c(C3=C(c4cn(C5CCNCC5)c5ccccc45)C(=O)NC3=O)coc12` [Compound 3c, 3-(7-Methoxy-benzofuran-3-yl)-4-(1-piperidin-4-yl-1H-indol-3-yl)-pyrrole-2,5-dione], which IC50 [1] is on record?
Answer: The IC50 was 134 ± 5 nM.

Question: With `O=C1NC(=O)C(c2cn(C3CCNCC3)c3ccccc23)=C1c1coc2ccccc12` [Compound 3a, 3-Benzofuran-3-yl-4-(1-piperidin-4-yl-1H-indol-3-yl)-pyrrole-2,5-dione] as the compound, how does the CYP1A2 inhibition [2] read?
Answer: Its CYP1A2 inhibition is ≤ 30%.

Question: What about the “prepulse inhibition (PPI)” value ([3]; 10 mgkg^−1 i.p.) of the same compound?
Answer: Its value is “not active”.

Question: What about the “prepulse inhibition (PPI)” value ([3]; 25 mgkg^−1 i.p.) of the same compound?
Answer: Its value is “enhanced PPI”.

Question: What about the CYP3A4 inhibition [4] of the same compound?
Answer: Its CYP3A4 inhibition is ≤ 30%.

Question: And the CYP2C9 inhibition [5]?
Answer: The CYP2C9 inhibition was ≤ 30%.

Question: And the “compound remained after incubation with liver microsomes” value [6]?
Answer: The value was “more than 83%”.

Question: And the “activity in the Amph/CDP assay” value ([7]; 3 mgkg^−1 i.p., 5 min pretreatment)?
Answer: The value was “not active”.

Question: What about the baseline locomotor activity ([7]; doses higher than 10 mgkg^−1) of the same compound?
Answer: Its baseline locomotor activity is “reductions in baseline locomotor activity”.

Question: And the CYP2D6 inhibition [8]?
Answer: Its CYP2D6 inhibition is ≤ 30%.

Question: What about the “compound remained after incubation with liver microsomes” value [9] of the same compound?
Answer: The value was “more than 83%”.

Question: And the kinase selectivity [10]?
Answer: The kinase selectivity was “reasonably selective amongst other kinases with the exception of PKA and PKC-b2”.

Question: And the CYP2C19 inhibition [11]?
Answer: Its CYP2C19 inhibition is ≤ 30%.

Question: What about the CYP2B6 inhibition [12] of the same compound?
Answer: Its CYP2B6 inhibition is ≤ 30%.

Question: And the aqueous solubility [13]?
Answer: Its aqueous solubility is 196 mgL^−1.

Question: What about the IC50 [1] of the same compound?
Answer: The IC50 was 67 ± 6 nM.

Question: What about the “locomotor hyperactivity in response to novelty (beam breaks)” value [14] of the same compound?
Answer: The value was “attenuation of the locomotor hyperactivity”.

Question: For `O=C1NC(=O)C(c2cn(C3CCN(C(=O)N4CCOCC4)CC3)c3ccccc23)=C1c1coc2ccccc12` [Compound 3k, 3-Benzofuran-3-yl-4-{1-[1-(morpholine-4-carbonyl)-piperidin-4-yl]-1H-indol-3-yl}-pyrrole-2,5-dione], which IC50 [1] is on record?
Answer: The IC50 was 10 ± 2 nM.

Question: With `O=C1NC(=O)C(c2cn(C3CCN(C(=O)c4ccncc4)CC3)c3ccccc23)=C1c1coc2ccccc12` [Compound 3n, 3-Benzofuran-3-yl-4-{1-[1-(pyridine-4-carbonyl)-piperidin-4-yl]-1H-indol-3-yl}-pyrrole-2,5-dione] as the compound, how does the IC50 [1] read?
Answer: Its IC50 is 4 ± 1 nM.

Question: Which IC50 [1] does the source give for `Cc1nonc1C(=O)N1CCC(n2cc(C3=C(c4coc5ccccc45)C(=O)NC3=O)c3ccccc32)CC1` [Compound 3q, 3-Benzofuran-3-yl-4-{1-[1-(4-methyl-furazan-3-carbonyl)-piperidin-4-yl]-1H-indol-3-yl}-pyrrole-2,5-dione] here?
Answer: The IC50 was 25 ± 2 nM.

Question: Which IC50 [1] does the source give for `COc1cccc2c(C3=C(c4cn(C5CCNCC5)c5ccc(F)cc45)C(=O)NC3=O)coc12` [Compound 3g, 3-(5-Fluoro-1-piperidin-4-yl-1H-indol-3-yl)-4-(7-methoxy-benzo-furan-3-yl)-pyrrole-2,5-dione] here?
Answer: Its IC50 is 28 ± 4 nM.

— PMC3428230 (ChemMedChem, 2011)
